This passage reports zone of inhibition and Activity results from ChEMBL document CHEMBL1148142, “New metabolites from sponge-derived fungi Curvularia lunata and Cladosporium herbarum” (J Nat Prod, 2002).

Molecules are shown by their SMILES. Active and inactive are the calls of the source. The calls are words filed in the database; no cut-off is given here.

For assay [1], the system named is Staphylococcus aureus. Put plainly: Antibacterial activity against Staphylococcus aureus ATCC 25923 at 5 ug/disk by agar plate diffusion assay. In kind it is functional. As to conditions: read-out: IZ. In a few lines:
(§1)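 Paper disks (5.5 mm) loaded with 5 or 10 μg of pure compound, laid on agar plates seeded with the test organism. Plates incubated 24 h at 37 °C, then inspected for inhibition zones.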

Assay [2] concerns Staphylococcus aureus. The assay can be described thus: Antibacterial activity against Staphylococcus aureus ATCC 25923 at 10 ug/disk by agar plate diffusion assay. The format is functional. As to conditions: read-out: IZ. Put shortly:
as §1

Assay [3] relates to Bacillus subtilis. The assay can be described thus: Antibacterial activity against Bacillus subtilis 168 at 5 ug/disk by agar plate diffusion assay. To be noted: read-out: IZ. In kind it is functional. Put shortly: as §1
In assay [4] the test system is Escherichia coli. Put plainly: Antibacterial activity against Escherichia coli ATCC 25922 at 5 ug/disk by agar plate diffusion assay. As to conditions: read-out: IZ. In kind it is functional. In a few lines: as §1
The subject of assay [5] is Bacillus subtilis. The assay can be described thus: Antibacterial activity against Bacillus subtilis 168 at 10 ug/disk by agar plate diffusion assay. In kind it is functional. As to conditions: read-out: IZ. Put shortly: as §1
Assay [6] has as its system Escherichia coli. The assay can be described thus: Antibacterial activity against Escherichia coli ATCC 25922 at 10 ug/disk by agar plate diffusion assay. The format is functional. As to conditions: read-out: IZ. Put shortly: as §1
Assay [7] relates to Escherichia coli. Put plainly: Antibacterial activity against Escherichia coli HBI 101 at 5 ug/disk by agar plate diffusion assay. The format is functional. To be noted: read-out: IZ. Put shortly:
as §1

Assay [8] concerns Escherichia coli. Put plainly: Antibacterial activity against Escherichia coli HBI 101 at 10 ug/disk by agar plate diffusion assay. In kind it is functional. As to conditions: read-out: IZ. In a few lines:
as §1

Assay [9] has as its system Candida albicans. Put plainly: Antifungal activity against Candida albicans at 5 ug/disk by agar plate diffusion assay. In kind it is functional, organism-based. In a few lines:
as §1

Assay [10] concerns Candida albicans. Put plainly: Antifungal activity against Candida albicans at 10 ug/disk by agar plate diffusion assay. In kind it is functional, organism-based. In a few lines: as §1
The next assay relates to HL-60. Put plainly: Cytotoxicity against human HL60 cells. The format is functional, cell-based.

With `COc1cc(O)c2c(c1)C(=O)c1cc(O)cc(O)c1C2=O` [LUNATIN], the zone of inhibition at 5 µg/disc in the assay with Staphylococcus aureus [1] was determined as 8.5 mm; in the assay on Bacillus subtilis [3] it was 7.5 mm; with Escherichia coli [4], 9 mm; with Escherichia coli [7], 8 mm. Further, the zone of inhibition at 10 µg/disc with Staphylococcus aureus [2] worked out at 10 mm; in the assay with Bacillus subtilis [5], 9 mm; in the assay with Escherichia coli [6], 11 mm; in the assay on Escherichia coli [8], 10.5 mm. Moreover, the result with Candida albicans [9] and in the assay on Candida albicans [10] was inactive.
`O=C(O)CC1OC(=O)c2c(O)cc(O)cc21` (stereo unspecified): the Activity result in the assay with HL-60 is “Not toxic”.
Regarding `COc1cc(O)c2c(c1)C(=O)C13C(=C(O)C4[C@@H](O)C1C1[C@H](O)C3C(O)=C3C(=O)c5c(O)cc(OC)cc5C(=O)C341)C2=O` (stereo partly specified) [CYTOSKYRIN A], the zone of inhibition at 5 µg/disc in the assay with Staphylococcus aureus [1] was determined as 8.5 mm; with Bacillus subtilis [3], 8 mm; in the assay on Escherichia coli [4], 9 mm; in the assay on Escherichia coli [7], 8 mm. Besides, the zone of inhibition at 10 µg/disc in the assay on Staphylococcus aureus [2] was determined as 10 mm; with Bacillus subtilis [5], 12 mm; in the assay on Escherichia coli [6], 11 mm; in the assay on Escherichia coli [8] it was 9 mm. Moreover, the outcome with Candida albicans [9] and in the assay with Candida albicans [10] was inactive.
